How the values were obtained:
[1] = target: Prothrombin (Homo sapiens, UniProt P00734); assay: Inhibition of human coagulation factor II
In short: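 Human thrombin, final 1 nM, in 0.05 M Tris, 0.15 M NaCl, 0.1% PEG-8000, pH 7.5, room temperature. Inhibitor preincubated with enzyme 30 min, then reaction started with Pefachrome TH (50 µM final). p-Nitroanilide release read continuously at 405 nm for 5 min, under 10% substrate consumed. IC50 taken from initial velocities; apparent Ki by Cheng-Prusoff, assuming competitive inhibition.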

[2] = target: Coagulation factor X (Homo sapiens, UniProt P00742); assay: Inhibition of human coagulation factor Xa
Sequence of Coagulation factor X (P00742 41-179 limits assumed): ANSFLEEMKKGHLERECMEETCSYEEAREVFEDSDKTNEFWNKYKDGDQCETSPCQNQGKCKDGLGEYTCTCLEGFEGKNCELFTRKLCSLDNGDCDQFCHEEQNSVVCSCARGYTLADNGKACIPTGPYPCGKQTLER
Sequence of Coagulation factor X (P00742 235-488 limits assumed): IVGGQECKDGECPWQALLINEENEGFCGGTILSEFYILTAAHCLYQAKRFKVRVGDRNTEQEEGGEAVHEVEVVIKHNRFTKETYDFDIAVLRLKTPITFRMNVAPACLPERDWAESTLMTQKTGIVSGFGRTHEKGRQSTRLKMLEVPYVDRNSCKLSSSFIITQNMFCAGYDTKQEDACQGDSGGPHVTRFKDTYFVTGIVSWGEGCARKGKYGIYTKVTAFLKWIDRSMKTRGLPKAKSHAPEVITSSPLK

[3] = target: Tissue factor (Homo sapiens) (UniProt P13726); assay: (§1) Activated partial thromboplastin time measured; format: functional
Sequence of Tissue factor (Homo sapiens) (P13726 whole entry): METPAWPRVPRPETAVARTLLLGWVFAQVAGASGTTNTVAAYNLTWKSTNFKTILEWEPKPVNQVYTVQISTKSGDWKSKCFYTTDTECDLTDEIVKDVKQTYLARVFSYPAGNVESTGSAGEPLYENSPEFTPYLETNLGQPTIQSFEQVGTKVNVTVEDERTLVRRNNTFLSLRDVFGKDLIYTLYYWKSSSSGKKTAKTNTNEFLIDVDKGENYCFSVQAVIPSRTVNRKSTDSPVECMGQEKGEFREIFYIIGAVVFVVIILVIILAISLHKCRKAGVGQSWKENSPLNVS
In short: (§2)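 Citrated human, dog (mongrel) and rat (Sprague-Dawley) plasma, freshly thawed, mixed 1:1 with compound dilutions. Clotting started on an automatic coagulation timer with actin-activated cephaloplastin reagent and 0.035 M CaCl2. Value is the concentration that doubles plasma clotting time.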

[4] = as §1; format: ADME; in short: as §2

Ki [1] | Ki [2] | APTT [3] | APTT [4] | Structure (SMILES)
3 µM | – | – | – | N=C(N)c1cccc(CN2CC[C@H](NS(=O)(=O)c3ccc(-c4ccncc4)s3)C2=O)c1
4 µM | 0.15 µM | – | – | N=C(N)c1cccc(CN2CC[C@H](NS(=O)(=O)c3ccc(-c4ccccn4)cc3)C2=O)c1
2.23 µM | 0.007 µM | – | – | N=C(N)c1ccc(N)c(CN2CC[C@H](NS(=O)(=O)c3ccc(-c4ccon4)s3)C2=O)c1
0.278 µM | 0.006 µM | – | – | COc1ccc2ccc(S(=O)(=O)N[C@H]3CCN(Cc4cc(C(=N)N)ccc4N)C3=O)cc2c1
2.8 µM | 0.002 µM | 0.32 µM | – | N=C(N)c1ccc(O)c(CN2CC[C@H](NS(=O)(=O)c3ccc(-c4cccnc4)s3)C2=O)c1
> 4 µM | 0.13 µM | – | – | N=C(N)c1cccc(CN2CC[C@H](NS(=O)(=O)c3ccc(-c4ccncc4)cc3)C2=O)c1
1.43 µM | – | – | – | COc1ccc2ccc(S(=O)(=O)N[C@H]3CCN(Cc4cccc(C(=N)N)c4)C3=O)cc2c1
> 4 µM | 0.049 µM | – | – | N=C(N)c1cccc(CN2CC[C@H](NS(=O)(=O)c3ccc(-c4ccon4)s3)C2=O)c1
> 4 µM | 0.13 µM | – | – | C[n+]1ccc(-c2ccc(S(=O)(=O)N[C@H]3CCN(Cc4cccc(C(=N)N)c4)C3=O)cc2)cc1
0.263 µM | 0.008 µM | – | – | COC(=O)COc1ccc(C(=N)N)cc1CN1CC[C@H](NS(=O)(=O)c2ccc3ccc(OC)cc3c2)C1=O
2.6 µM | 0.006 µM | – | – | N=C(N)c1ccc(N)c(CN2CC[C@H](NS(=O)(=O)c3ccc(-c4cccnc4)s3)C2=O)c1
– | – | – | 1.5 µM | COc1ccc2ccc(S(=O)(=O)N(C)[C@H]3CCN(Cc4csc(C(=N)N)c4)C3=O)cc2c1
> 4 µM | 0.33 µM | – | – | N=C(N)c1cccc(CN2CC[C@H](NS(=O)(=O)c3ccc(-c4cc[n+]([O-])cc4)cc3)C2=O)c1
4 µM | 0.13 µM | – | – | N=C(N)c1ccc(F)c(CN2CC[C@H](NS(=O)(=O)c3ccc(-c4cccnc4)s3)C2=O)c1
> 4 µM | 0.919 µM | – | – | COc1ccc2ccc(S(=O)(=O)N(C)[C@H]3CCN(Cc4cc(C(=N)N)ccc4NC(C)=O)C3=O)cc2c1
> 4 µM | 1.3 µM | – | – | COc1ccc2ccc(S(=O)(=O)N[C@H]3CCN(Cc4cc(C(=N)N)ccc4OCC(=O)O)C3=O)cc2c1
0.206 µM | 0.003 µM | – | – | COc1ccc2ccc(S(=O)(=O)N[C@H]3CCN(Cc4cc(C(=N)N)ccc4O)C3=O)cc2c1
2.22 µM | 0.003 µM | – | – | N=C(N)c1ccc(O)c(CN2CC[C@H](NS(=O)(=O)c3ccc(-c4ccon4)s3)C2=O)c1
> 4 µM | 0.983 µM | – | – | COc1ccc2ccc(S(=O)(=O)N[C@H]3CCN(Cc4ccc(O)c(C(=N)N)c4)C3=O)cc2c1
1.96 µM | 0.21 µM | – | – | N=C(N)c1cccc(CN2CC[C@H](NS(=O)(=O)c3ccc(-c4cccnc4)cc3)C2=O)c1
> 4 µM | 2.6 µM | – | – | Cn1ccnc1-c1ccc(S(=O)(=O)N[C@H]2CCN(Cc3cccc(C(=N)N)c3)C2=O)cc1
> 4 µM | 0.14 µM | – | – | N=C(N)c1cccc(CN2CC[C@H](NS(=O)(=O)c3ccc(-c4ccccn4)s3)C2=O)c1
> 4 µM | 0.16 µM | – | – | N=C(N)c1cccc(CN2CC[C@H](NS(=O)(=O)c3ccc(-c4ccccc4)cc3)C2=O)c1
1.05 µM | – | – | – | COc1ccc2ccc(S(=O)(=O)N(C)[C@H]3CCN(Cc4cccc(C(=N)N)c4)C3=O)cc2c1
> 4 µM | 0.15 µM | – | – | COc1nccc(-c2ccc(S(=O)(=O)N[C@H]3CCN(Cc4cccc(C(=N)N)c4)C3=O)s2)n1
> 4 µM | 1.2 µM | – | – | COc1ccc2ccc(S(=O)(=O)N[C@H]3CCN(Cc4cc(N)cc(C(=N)N)c4)C3=O)cc2c1
> 4 µM | 0.041 µM | – | – | N=C(N)c1cccc(CN2CC[C@H](NS(=O)(=O)c3ccc(-c4cccnc4)s3)C2=O)c1
0.201 µM | 0.004 µM | – | – | COc1ccc2ccc(S(=O)(=O)N(C)[C@H]3CCN(Cc4cc(C(=N)N)ccc4N)C3=O)cc2c1

Source: ChEMBL document CHEMBL1132374, “Sulfonamidopyrrolidinone factor Xa inhibitors: potency and selectivity enhancements via P-1 and P-4 optimization” (J Med Chem, 1999)
